Measured values from ChEMBL document CHEMBL1177846, “Benzylidene/2-chlorobenzylidene hydrazides: synthesis, antimicrobial activity, QSAR studies and antiviral evaluation” (Eur J Med Chem, 2010).
Calls of active or inactive are those of the source. No cut-off for these calls is given here.

Assays:
Vaccinia virus = assay: Antiviral activity against Vaccinia virus infected in human HEL cells assessed as inhibition of virus-induced cytopathic effect after 3 days by MTS assay; assay type: functional, organism-based; conditions: Orthopoxvirus vaccinia
Summary of the method: (§1)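 Confluent cell monolayers were infected with 100 CCID50 of virus and allowed 2 h adsorption at 37 °C. Virus was then removed and serial compound dilutions were added. Cultures were incubated at 37 °C for 3 days, until CPE was complete in the untreated virus control. EC50 was the concentration giving 50% inhibition of virus-induced CPE, by visual score or by MTS formazan cell viability.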

Influenza B virus = assay: Antiviral activity against influenza B virus infected in MDCK cells assessed as inhibition of virus-induced cytopathic effect after 3 days by MTS assay; assay type: functional, organism-based; summary of the method: as §1
Feline coronavirus = assay: Antiviral activity against Feline caronavirus infected in […] cells assessed as inhibition of virus-induced cytopathic effect after 3 days by MTS assay; assay type: functional, organism-based; summary of the method: as §1
Staphylococcus aureus = assay: Antibacterial activity against Staphylococcus aureus after 24 hrs by serial dilution method; assay type: functional
Coxsackievirus B4 = assay: Antiviral activity against Coxsackie virus B4 infected in african green monkey Vero cells assessed as inhibition of virus-induced cytopathic effect after 3 days by MTS assay; assay type: functional, organism-based; summary of the method: as §1
Escherichia coli = assay: Antibacterial activity against Escherichia coli after 24 hrs by serial dilution method; assay type: functional
Felid alphaherpesvirus 1 = assay: Antiviral activity against Feline herpesvirus 1 infected in […] cells assessed as inhibition of virus-induced cytopathic effect after 3 days by MTS assay; assay type: functional, organism-based; summary of the method: as §1
Punta Toro virus = assay: Antiviral activity against Punta toro virus infected in african green monkey Vero cells assessed as inhibition of virus-induced cytopathic effect after 3 days by MTS assay; assay type: functional, organism-based; summary of the method: as §1
Influenza A virus [1] = assay: Antiviral activity against influenza A virus H3N2 infected in MDCK cells assessed as inhibition of virus-induced cytopathic effect after 3 days by MTS assay; assay type: functional, organism-based; summary of the method: as §1
Sindbis virus = assay: Antiviral activity against Simbidis virus infected in african green monkey Vero cells assessed as inhibition of virus-induced cytopathic effect after 3 days by MTS assay; assay type: functional, organism-based; summary of the method: as §1
Bacillus subtilis = assay: Antibacterial activity against Bacillus subtilis after 24 hrs by serial dilution method; assay type: functional
[2] = system: Mammalian orthoreovirus 1; assay: Antiviral activity against Reovirus 1 infected in african green monkey Vero cells assessed as inhibition of virus-induced cytopathic effect after 3 days by MTS assay; assay type: functional, organism-based; summary of the method: as §1
Human alphaherpesvirus 1 [3] = assay: Antiviral activity against Herpes simplex virus 1 KOS infected in human HEL cells assessed as inhibition of virus-induced cytopathic effect after 3 days by MTS assay; assay type: functional, organism-based; summary of the method: as §1
Human alphaherpesvirus 2 = assay: Antiviral activity against Herpes simplex virus 2 G infected in human HEL cells assessed as inhibition of virus-induced cytopathic effect after 3 days by MTS assay; assay type: functional, organism-based; conditions: strain G; summary of the method: as §1
Human alphaherpesvirus 1 [4] = assay: Antiviral activity against acyclovir-resistant […] kinase-deficient HSV1 KOS infected in human HEL cells assessed as inhibition of virus-induced cytopathic effect after 3 days by MTS assay; assay type: functional, organism-based; summary of the method: as §1
Human respirovirus 3 = assay: Antiviral activity against Parainfluenza 3 virus infected in african green monkey Vero cells assessed as inhibition of virus-induced cytopathic effect after 3 days by MTS assay; assay type: functional, organism-based; summary of the method: as §1
Influenza A virus [5] = assay: Antiviral activity against influenza A virus H1N1 infected in MDCK cells assessed as inhibition of virus-induced cytopathic effect after 3 days by MTS assay; assay type: functional, organism-based; summary of the method: as §1
[6] = system: Vesicular stomatitis virus; assay: Antiviral activity against VSV infected in human HEL cells assessed as inhibition of virus-induced cytopathic effect after 3 days by MTS assay; assay type: functional, organism-based; summary of the method: as §1
Candida albicans = assay: Antifungal activity against Candida albicans after 48 hrs by serial dilution method; assay type: functional
Summary of the method: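 Serial compound dilutions in Sabouraud dextrose broth (tube dilution), incubated 37 °C for 48 h. MIC was read as the lowest concentration with no growth.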

Aspergillus niger = assay: Antifungal activity against Aspergillus niger after 7 days by serial dilution method; assay type: functional

| SMILES | inhibition (Vaccinia virus) | inhibition (Influenza B virus) | inhibition (Feline coronavirus) | MBC (Staphylococcus aureus) [uM/ml] | inhibition (Coxsackievirus B4) | MBC (Escherichia coli) [uM/ml] | inhibition (Felid alphaherpesvirus 1) | inhibition (Punta Toro virus) | inhibition (Influenza A virus [1]) | inhibition (Sindbis virus) | MBC (Bacillus subtilis) [uM/ml] | inhibition [2] | inhibition (Human alphaherpesvirus 1 [3]) | inhibition (Human alphaherpesvirus 2) | inhibition (Human alphaherpesvirus 1 [4]) | inhibition (Human respirovirus 3) | inhibition (Influenza A virus [5]) | inhibition [6] | MFC (Candida albicans) [uM/ml] | -logMIC (Aspergillus niger) | further results |
| --- | --- | --- | --- | --- | --- | --- | --- | --- | --- | --- | --- | --- | --- | --- | --- | --- | --- | --- | --- | --- | --- |
| Cc1cccc(C(=O)N/N=C/c2ccccc2)c1 | inactive | inactive | inactive | >0.21 | inactive | >0.21 | inactive | inactive | inactive | inactive | 0.052 | inactive | inactive | inactive | inactive | inactive | inactive | inactive | >0.21 | 1.58 | MFC (Aspergillus niger): >0.21 uM/ml |
| C/C=C/C=C/C(=O)N/N=C/c1ccccc1 | inactive | inactive | inactive | >0.233 | inactive | 0.058 | inactive | inactive | inactive | inactive | >0.233 | inactive | inactive | inactive | inactive | inactive | inactive | inactive | >0.233 | 1.54 | -logMIC (Candida albicans): 0.93; MFC (Aspergillus niger): >0.233 uM/ml |
| CCCCCCCCCCCCCCCC(=O)N/N=C/c1ccccc1Cl | inactive | inactive | inactive | >0.127 | inactive | 0.031 | inactive | inactive | inactive | inactive | 0.031 | inactive | inactive | inactive | inactive | inactive | inactive | inactive | >0.127 | 1.27 | -logMIC (Staphylococcus aureus): 1.5; -logMIC (Bacillus subtilis): 1.49; -logMIC (Candida albicans): 2.1; MFC (Aspergillus niger): >0.127 uM/ml |
| CCCCCCCCCCCCCC(=O)N/N=C/c1ccccc1 | inactive | inactive | inactive | >0.152 | inactive | >0.152 | inactive | inactive | inactive | inactive | >0.152 | inactive | inactive | inactive | inactive | inactive | inactive | inactive | >0.152 | 1.24 | MFC (Aspergillus niger): >0.152 uM/ml |
| CCCCCCCCCCCC(=O)N/N=C/c1ccccc1 | inactive | inactive | inactive | >0.166 | inactive | 0.041 | inactive | inactive | inactive | inactive | >0.166 | inactive | inactive | inactive | inactive | inactive | inactive | inactive | >0.166 | 1.21 | MFC (Aspergillus niger): >0.166 uM/ml |
| O=C(/C=C/c1ccccc1)N/N=C/c1ccccc1Cl | inactive | inactive | inactive | 0.176 | inactive | >0.176 | inactive | inactive | inactive | inactive | 0.088 | inactive | inactive | inactive | inactive | inactive | inactive | inactive | >0.176 | 1.76 | MFC (Aspergillus niger): >0.176 uM/ml |
